Screening data: PubChem, several laboratories
FLuc stim CS – FLuc activators, initial screening, artefact control for FLuc-dependent activation tests, biochemical, ATPlite luminescence; Luciferin 4-monooxygenase (Photinus pyralis), P08659; ATPlite luciferase biochemical, 10 min; 0 = ATP-free wells, 1 = DMSO control; activation factor at 10 µM; 200,000 tested, under 10 active; AID 1027, 2008;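 active means luciferase activation factor, scaled between plate controls, of at least 2 with compound at 10 µM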
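Material: luciferase plus luciferin reagent, cell-free. Medium: PBS buffer for ATP. Also added: ATP substrate, dispensed from a 10.24 µM working solution in PBS. Doses: test compounds dosed from 2 mM stocks in 100% DMSO. Incubation: 10 min post-reagent at room temperature. Technique: light output (luminescence). Read-out basis: luminescence gain marking luciferase activators.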
FLuc inh counter – firefly luciferase enzyme inhibitors, primary screen, artefact control for luciferase-based inhibitor screens, biochemical, luminescence, ATPLite. 10 min. inhibition, % at 10 µM. AID 1006, 2008. Luciferin 4-monooxygenase (Photinus pyralis), P08659. actives 1.5% (n = 200,000);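 active means inhibition above about 50% when tested at 10 µM, limit read from the data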
NF-kB expr up – activators of NF-kB expression in neurons, primary screen, cell-based, HTS. human neuronal cells, NF-kB reporter expression; active compounds read high. fold change at 12.5 µM. actives 1.6% (n = 190,000); in the data active means fold change above about 3.3
Rad51 HR inh – human RAD51 strand exchange inhibitors, primary screen, biochemical, fluorescence. actives 0.085% (n = 200,000). hRad51 DNA strand exchange, fluorescence dequenching. DNA repair protein RAD51 homolog 1 (Homo sapiens), Q06609. AID 1385, 2008. inhibition, % at 10 µM;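 active means inhibition above 40% at the single screening dose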
Target sequence (Q06609 whole entry, looked up): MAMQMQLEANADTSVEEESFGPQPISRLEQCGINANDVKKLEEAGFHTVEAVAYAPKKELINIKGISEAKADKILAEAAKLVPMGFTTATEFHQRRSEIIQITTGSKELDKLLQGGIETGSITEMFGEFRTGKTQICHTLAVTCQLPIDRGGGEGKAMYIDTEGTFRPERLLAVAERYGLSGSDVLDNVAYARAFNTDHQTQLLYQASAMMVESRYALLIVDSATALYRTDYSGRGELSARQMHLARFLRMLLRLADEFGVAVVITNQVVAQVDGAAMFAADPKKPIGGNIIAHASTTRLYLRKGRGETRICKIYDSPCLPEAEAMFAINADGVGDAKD
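material = hRad51 filaments on single-stranded DNA | reagent = Donor/quencher-labelled 47-bp dsDNA substrate | compound = 10 µM final, single point | schedule = strand-exchange reaction 15 min at room temperature | measured by = fluorescein emission 520 nm, excitation 485 nm | read-out basis = % inhibition versus plate control and blank means | benchmarks = plate controls and plate blanks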
STAT1 activator – STAT1 signaling activators, primary screen, cell-based, HTS, luciferase reporter; NIH 3T3 STAT1-luciferase reporter, IFN-gamma, luminescence; 100% = IFN-gamma alone, no compound; activation (% of control), % at 5.5 µM; actives 2.6% (n = 200,000);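 active means activation above the screen-wide mean activation plus 3 SD, cut at about 130% in these data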
APP 5'UTR act – activators of APP 5'UTR luciferase reporter, primary screen, SH-SY5Y cells; SH-SY5Y APP 5'UTR luciferase reporter, luminescence; zero percent = DMSO vehicle wells; activation, % at 2 µM; actives 1% (n = 190,000); AID 1276, 2008;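 active means activation above a set limit, based on mean plus 3 SD of controls, cut at about 140% in these data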
Hits are given with their value; n = inactive; x = no result shown. The list is not random: actives were taken first. Their share in the collection is about 3.9%.

SMILES | FLuc stim CS | FLuc inh counter | NF-kB expr up | Rad51 HR inh | STAT1 activator | APP 5'UTR act
O=C(CSc1nnc2ccccn12)Nc1cccc(-c2nc3ccccc3s2)c1 | n | n | n | n | 136.0 | 136.7
O=C(O)c1ccc(Nc2nc3c(s2)CCCC3)cc1 | n | n | 3.5 | n | n | n
CCN(CC)C(=O)COc1ccc(/C(C)=N/NC(=O)c2ccccc2O)cc1 | n | 63.2 | n | n | n | n
CCCCC(=O)N/N=C(\C)c1cccc(NC(=O)C2CC2)c1 | n | n | n | n | n | n
c1ccc(-c2noc(-c3ccccc3-c3ccccc3)n2)cc1 | n | n | n | n | n | n
COCCn1c(C)cc(C(=O)COC(=O)c2cncc(Br)c2)c1C | n | n | n | x | 136 | n
COc1ccc(CNC(=O)C/C(C)=N/NC(=O)COc2ccc(Br)cc2)cc1 | n | n | n | n | n | n
O=C(N/N=C/c1cccc([N+](=O)[O-])c1)c1ccc2c(c1)OCCO2 | n | 84.2 | n | n | n | n
O=C(Nc1ccc2c(c1)CCC2)c1cnc(Cl)c(Cl)c1 | n | n | 3.82 | n | 134.9 | 149.0
c1ccc(CSc2nnc3ccc(-c4cccs4)nn23)nc1 | n | n | n | n | n | n
Cc1ccc(C(=O)n2c(N)nc3ccccc32)cc1 | n | 96.7 | n | n | n | n
O=C(COC(=O)c1ccc(Br)o1)Nc1ccc(S(=O)(=O)N2CCCC2)cc1 | n | n | n | n | n | n
Cn1nnnc1SCc1ccc(C(=O)Nc2ccccc2F)cc1 | n | n | n | n | n | n
COc1cccc(/C=C/C(=O)Nc2cccc(C(C)=O)c2)c1OC | n | 68 | n | n | n | n
c1ccc(-c2cnnc(N3CCCCC3)n2)cc1 | n | n | n | n | 142.0 | n
COc1ccc(-c2cc(C(=O)NCC3CCCO3)c3cc(C)ccc3n2)cc1 (centres undefined) | n | n | n | n | 133 | n
CC1(C(=O)Nc2c(F)c(F)c(F)c(F)c2F)CC1(Br)Br (centres undefined) | x | x | x | n | x | x
COc1ccc(CNC(NC(=O)c2ccccc2)(C(F)(F)F)C(F)(F)F)cc1 | n | n | n | n | n | n
C/C(=N\NC(=O)c1nc2ccccn2c1C)c1ccco1 | n | n | n | n | 136 | n
CCOC(=O)CC(NC(=O)c1ccc(C)cc1)c1ccc(OC)cc1 (centres undefined) | n | n | n | n | n | n
CN(C)/C=N/c1ncc(C(=O)c2ccccc2)s1 | n | n | n | n | 129.0 | n
Fc1cccc(/C=N/Nc2ccccn2)c1 | n | n | n | n | 138 | n
CCC(=O)Oc1ccc(C(=O)Nc2ccc3c(c2)OCO3)cc1 | n | n | n | n | 137 | 142
Brc1ccc(-c2ccc(/C=N/Nc3nc4ccccc4[nH]3)o2)cc1 | n | 81 | n | n | 138 | n
CCOC(=O)Cc1csc(NC(=O)/C=C/c2ccc(OC)cc2)n1 | n | 76.4 | n | n | n | n
SMILES | FLuc stim CS | FLuc inh counter | NF-kB expr up | Rad51 HR inh | STAT1 activator | APP 5'UTR act
Clc1ccc(-c2nnc(Sc3nc4ccccc4o3)c3ccccc23)cc1 | n | n | 4.2 | n | n | n
Cc1nnc(Sc2nc3ccccc3o2)c2ccccc12 | n | n | n | n | n | n
Cc1noc(C)c1COc1cccc(C(=O)OC(C)C(=O)Nc2c(C)n(C)n(-c3ccccc3)c2=O)c1 (centres undefined) | n | n | n | x | n | n
Cc1ccc(-c2csc(NC(=O)COC(=O)c3cccc(S(=O)(=O)N4CCOCC4)c3)n2)cc1 | n | n | 3.6 | n | 131 | n
O=C1CC(C(=O)O)S/C(=N\N=C\c2ccc(Br)cc2)N1 (centres undefined) | x | x | x | n | x | x
S=C1NCN(C2CCCCC2)CN1c1ccccc1 | x | x | x | n | x | x
COc1ccc(C2=NN(C(=O)CN3CCOCC3)C(c3nc4ccccc4[nH]3)C2)cc1 (centres undefined) | n | n | n | n | 133 | n
COc1ccc(/C=C/C(=O)c2ccccc2)cc1Cn1nnc2ccccc21 | n | n | n | n | n | n
CCOC(=O)Cn1cc(C#N)c2cccc(CC)c21 | n | n | n | n | n | n
Cc1ccc(Oc2ncnc(N)c2[N+](=O)[O-])cc1 | n | n | n | n | n | n
Cc1nc(-c2coc3cc(O)c(C)cc3c2=O)cs1 | n | 83 | n | n | n | 142
Cc1cs/c(=N\N=C2CCCCC2)n1Cc1ccco1 | n | n | n | n | n | n
CN(C)c1ccc(N=Cc2nc(-c3ccccc3)oc2OC(=O)c2cccc(Cl)c2)cc1 | n | n | 3.43 | n | 128.8 | n
CC(C)(C)c1ccc(OCCCC(=O)N2CCOCC2)cc1 | n | n | n | n | 131.6 | n
S=C1NC[C@H](CC2CCCCC2)N1CCCCC1CCCCC1 | x | x | x | n | x | x
CC(C)(C)CC(=O)NC(=S)NCc1ccco1 | n | n | n | n | n | n
Cc1cc(=O)[nH]c(SCC(=O)NCCC2=CCCCC2)n1 | n | n | n | n | n | n
O=C1CCCC(=O)N1c1ccc(N2CCN(c3ccc([N+](=O)[O-])cc3)CC2)c([N+](=O)[O-])c1 | n | n | n | n | n | n
O=C(O)Cn1cc(/C=c2/sc3nc4ccccc4n3c2=O)c2ccccc21 | n | n | n | n | 131.0 | n
COC(=O)c1ccc(-c2nc3ccc(C)cc3o2)cc1 | n | n | 7 | n | n | n
COc1ccc2c3c(cccc13)C(=O)N(O)C2=O | n | n | 7.1 | n | n | n
O=C1C2C3C=CC(CC3)C2C(=O)N1/N=C/c1ccc(O)c(O)c1 (centres undefined) | n | n | n | n | n | n
CC1CCN(CC(CS(=O)(=O)c2ccc([N+](=O)[O-])cc2)N2CCC(C)CC2)CC1 (centres undefined) | x | x | x | n | x | x
O=C(N/N=C/c1ccc2c(c1)OCCO2)c1ccncc1 | x | x | x | n | x | x
COc1ccc(C2=Nc3ccccc3OC2)cc1 | n | 50.6 | 8.37 | n | n | n
SMILES | FLuc stim CS | FLuc inh counter | NF-kB expr up | Rad51 HR inh | STAT1 activator | APP 5'UTR act
N/C(=N\OC(=O)Cc1cccc2ccccc12)c1ccccn1 | n | n | 6.1 | n | n | n
N#CCCN(C(=O)CCl)c1cccc(Cl)c1 | n | n | n | n | n | n
C(=N\Nc1nc2ccccc2[nH]1)/c1c[nH]c2ccccc12 | n | n | n | x | 130 | n
COc1ccccc1OCC#CCNC1CCCCC1C (centres undefined) | n | n | n | n | n | n
CCOC(=O)C1C(c2cccs2)NC(=O)N(C)C1(O)C(F)(F)F (centres undefined) | n | n | n | n | n | n
COc1ccccc1NC(=O)c1csc2c1CCCC2 | n | n | n | n | n | n
Cc1ccc(Nc2nc(-c3cccs3)cs2)nc1 | n | 85 | 4.9 | n | n | 172
Cc1cc(C(=O)NC2CCCCC2)c(C)n1-c1ccc(F)cc1 | n | 51 | n | n | n | n
